Activity calls are given as the source filed them. The calls are words filed in the database; no cut-off is given here.
Experiments:
E-selectin = biological target: T1, E-selectin (Homo sapiens, UniProt P16581); experiment: Antagonist activity at E-selectin (unknown origin) assessed as adhesion to [3H]thymidine-labelled human HL60 cells by static assay; assay type: cell-based, HL-60
T1 sequence (P16581 whole entry): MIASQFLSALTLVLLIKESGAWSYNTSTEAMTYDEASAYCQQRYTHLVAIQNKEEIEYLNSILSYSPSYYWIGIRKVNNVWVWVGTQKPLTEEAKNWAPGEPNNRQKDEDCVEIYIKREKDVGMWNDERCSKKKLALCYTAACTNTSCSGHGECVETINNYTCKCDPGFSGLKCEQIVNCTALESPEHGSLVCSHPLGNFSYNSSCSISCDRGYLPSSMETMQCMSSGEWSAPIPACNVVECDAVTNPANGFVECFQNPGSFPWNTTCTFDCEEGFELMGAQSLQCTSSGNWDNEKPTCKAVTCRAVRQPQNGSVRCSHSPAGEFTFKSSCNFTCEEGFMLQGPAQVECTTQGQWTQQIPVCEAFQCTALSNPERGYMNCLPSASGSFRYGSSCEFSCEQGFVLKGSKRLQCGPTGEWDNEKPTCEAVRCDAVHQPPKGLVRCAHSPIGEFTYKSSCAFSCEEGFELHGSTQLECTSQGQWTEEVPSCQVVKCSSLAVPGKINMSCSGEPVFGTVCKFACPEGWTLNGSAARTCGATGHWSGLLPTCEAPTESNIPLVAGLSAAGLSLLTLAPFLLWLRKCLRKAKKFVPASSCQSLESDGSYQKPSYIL
How it was run: (§1)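 HL-60 cells labelled with [3H]thymidine in the culture medium. Wells precoated with goat anti-human IgG, then E- or P-selectin IgG (per line) captured. Labelled cells incubated on the immobilized selectin with test compound over a dose range. Non-adherent cells washed off, bound radioactivity counted, and IC50 derived from the dose-dependent loss of adherent cells.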

P-selectin [1] = biological target: T2, P-selectin (Homo sapiens, UniProt P16109); experiment: Antagonist activity at P-selectin (unknown origin) assessed as adhesion to [3H]thymidine-labelled human HL60 cells by static assay; assay type: cell-based, HL-60; how it was run: as §1
T2 sequence (P16109 whole entry): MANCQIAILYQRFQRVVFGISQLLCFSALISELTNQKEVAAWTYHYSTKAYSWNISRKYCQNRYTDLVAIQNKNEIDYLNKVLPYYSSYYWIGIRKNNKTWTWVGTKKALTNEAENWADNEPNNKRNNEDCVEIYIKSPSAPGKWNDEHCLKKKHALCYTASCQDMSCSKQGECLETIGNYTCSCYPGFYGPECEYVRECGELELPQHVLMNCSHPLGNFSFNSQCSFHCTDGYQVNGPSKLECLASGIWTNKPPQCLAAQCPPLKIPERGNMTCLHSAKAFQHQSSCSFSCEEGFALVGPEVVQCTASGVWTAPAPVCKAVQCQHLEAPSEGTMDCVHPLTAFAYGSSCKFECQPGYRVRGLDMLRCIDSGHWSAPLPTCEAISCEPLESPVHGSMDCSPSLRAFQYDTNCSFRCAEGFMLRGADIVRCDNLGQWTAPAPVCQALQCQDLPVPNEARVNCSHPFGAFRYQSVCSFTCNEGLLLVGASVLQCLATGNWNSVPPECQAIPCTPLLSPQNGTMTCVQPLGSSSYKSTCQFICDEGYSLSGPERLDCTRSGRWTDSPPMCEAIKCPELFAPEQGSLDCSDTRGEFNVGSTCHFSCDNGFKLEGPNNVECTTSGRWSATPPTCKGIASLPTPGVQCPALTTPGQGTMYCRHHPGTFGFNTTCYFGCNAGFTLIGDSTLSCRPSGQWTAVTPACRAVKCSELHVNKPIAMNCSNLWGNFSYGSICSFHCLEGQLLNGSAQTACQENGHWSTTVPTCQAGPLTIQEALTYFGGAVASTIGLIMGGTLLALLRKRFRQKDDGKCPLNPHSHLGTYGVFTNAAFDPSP

P-selectin [2] = biological target: T2, P-selectin; experiment: Antagonist activity at P-selectin (unknown origin) by surface plasmon resonance-based dynamic assay
Mus musculus = experiment: Inhibition of TNFalpha-induced decrease in leukocyte rolling flux in mouse cremaster at 100 mg/kg, iv; assay type: functional, organism-based; design: dose 100 mg/kg
How it was run: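 Intravital microscopy of mouse cremaster. Mice receive rmTNFα in 150 μL saline. Compound in saline, or saline alone, is given intrajugularly at 100 mg/kg. Leukocyte rolling is read before and 10 min after injection. Means of 5 readings per venule, 10 venules per mouse, 5–6 mice per condition (±SEM).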

Row | IC50 (E-selectin) [µM] | IC50 (P-selectin [1]) [µM] | IC50 (P-selectin [2]) [µM] | Compound | inhibition (Mus musculus)
1 | 140 | 110 | 18 | COC(=O)[C@H](O[C@@H]1O[C@@H](C)[C@@H](O)[C@@H](O)[C@@H]1O)[C@@H](O[C@@H]1O[C@H](CO)[C@H](OC(=O)c2ccccc2)[C@H](O[C@H](Cc2ccccc2)C(=O)O)[C@H]1OC(=O)c1ccccc1)C(=O)OC | 
2 | 76 | 67 | 8 | CC(C)OC(=O)[C@H](O[C@@H]1O[C@@H](C)[C@@H](O)[C@@H](O)[C@@H]1O)[C@@H](O[C@@H]1O[C@H](CO)[C@H](OC(=O)c2ccccc2)[C@H](O[C@H](Cc2ccccc2)C(=O)O)[C@H]1OC(=O)c1ccccc1)C(=O)OC(C)C | 
3 |  |  | 19 | CC(C)OC(=O)[C@H](O[C@@H]1O[C@@H](C)[C@@H](O)[C@@H](O)[C@@H]1O)[C@@H](O[C@@H]1O[C@H](CO)[C@H](OC(=O)c2ccccc2)[C@H](O[C@H](Cc2ccccc2)C(=O)O)[C@H]1O)C(=O)OC(C)C | 
4 | 2080 | 1900 | 520 | COC(=O)[C@H](O[C@@H]1O[C@@H](C)[C@@H](O)[C@@H](O)[C@@H]1O)[C@@H](O[C@@H]1O[C@H](CO)[C@H](O)[C@H](O[C@H](Cc2ccccc2)C(=O)O)[C@H]1OC(=O)c1ccccc1)C(=O)OC | 
5 |  |  | 16 | COC(=O)[C@H](O[C@@H]1O[C@H](CO)[C@H](OC(=O)c2ccccc2)[C@H](O[C@H](Cc2ccccc2)C(=O)O)[C@H]1OC(=O)c1ccccc1)[C@@H](O[C@@H]1O[C@@H](C)[C@@H](O)[C@@H](O)[C@@H]1O)C(=O)OC(C)C | 
6 | 220 | 190 | 34 | CC(C)OC(=O)[C@H](O[C@@H]1O[C@@H](C)[C@@H](O)[C@@H](O)[C@@H]1O)[C@@H](O[C@@H]1O[C@H](CO)[C@H](O)[C@H](O[C@H](Cc2ccccc2)C(=O)O)[C@H]1OC(=O)c1ccccc1)C(=O)OC(C)C | 
7 |  |  | 8 | CC(C)OC(=O)[C@H](O[C@H]1O[C@@H](CO)[C@H](OC(=O)c2ccccc2)[C@@H](O[C@@H](Cc2ccccc2)C(=O)O)[C@H]1OC(=O)c1ccccc1)[C@@H](O[C@H]1O[C@@H](C)[C@@H](O)[C@@H](O)[C@@H]1O)C(=O)OCCc1cn(CCCCCOC(=O)[C@H](O[C@@H]2O[C@@H](C)[C@@H](O)[C@@H](O)[C@H]2O)[C@@H](O[C@@H]2O[C@H](CO)[C@H](OC(=O)c3ccccc3)[C@H](O[C@H](Cc3ccccc3)C(=O)O)[C@H]2OC(=O)c2ccccc2)C(=O)OC(C)C)nn1 | 
8 |  |  | 21 | COC(=O)[C@H](O[C@@H]1O[C@@H](C)[C@@H](O)[C@@H](O)[C@@H]1O)[C@@H](O[C@@H]1O[C@H](CO)[C@H](OC(=O)c2ccccc2)[C@H](O[C@H](Cc2ccccc2)C(=O)O)[C@H]1OC(=O)c1ccccc1)C(=O)OC(C)C | 
9 | 5460 | 4840 |  | COC(=O)[C@H](O[C@@H]1O[C@@H](C)[C@@H](O)[C@@H](O)[C@@H]1O)[C@@H](O[C@@H]1O[C@H](CO)[C@H](O)[C@H](O[C@H](Cc2ccccc2)C(=O)O)[C@H]1O)C(=O)OC | 
10 |  |  |  | CC(=O)N[C@H]1[C@H]([C@H](O)[C@H](O)CO)O[C@@](O[C@H]2[C@@H](O)[C@@H](CO)O[C@@H](O[C@@H]([C@H](O[C@@H]3O[C@@H](C)[C@@H](O)[C@@H](O)[C@@H]3O)[C@H](C=O)NC(C)=O)[C@H](O)CO)[C@@H]2O)(C(=O)O)C[C@@H]1O | Active
